Measured values taken from ChEMBL document CHEMBL1148178, “Dicranin, an antimicrobial and 15-lipoxygenase inhibitor from the moss Dicranum scoparium” (1993).

Key:
Glycine max [1] = assay: Inhibition of soybean 15-LOX at 33 ug/ml
In short: (§1)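 15-Lipoxygenase inhibition assay run with arachidonic acid (40 μM) as the substrate, at the single test concentration given in each line.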

Glycine max [2] = assay: Inhibition of soybean 15-LOX at 0.36 uM; in short: as §1

Oc1ccccc1O
inhibition (Glycine max [1]): 33%
inhibition (Glycine max [2]): 37%
